Data as given in the array DNA melting data of Ke et al. (doi:10.1101/2024.01.08.574731).

Experiments:
[1] = folding enthalpy; higher = less favourable; fluorescence melt of hairpins on a sequencing array, two-state fit; settings: sodium 0.088 M
Summary of the method: (§1)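 Cy3 fluorescence of library hairpins on a sequenced MiSeq flow cell, with annealed Cy3 and quencher oligos, was imaged in 50 mM Na-HEPES pH 8.0, 25 mM NaCl in 2.5 °C steps up to 60 °C. Signals were normalised to pre-quench Cy3 and to control variants. Melting temperature and folding enthalpy came from bootstrapped two-state fits, inverse-variance combined over four replicates. Fitted temperatures were raised by 9.35 °C to match UV melts.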

[2] = melting temperature; fluorescence melt of hairpins on a sequencing array, two-state fit, raised by 9.35 °C to match UV melts; settings: sodium 0.088 M
Summary of the method: as §1

Sequence | folding enthalpy [1] [kcal/mol] | Tm [2] [°C]
GCGTCATCGAAAGATCGC (((..(((....)))))) | -24.4 | 44
GGATAAGCGAAAGCTTCC (((..(((....)))))) | -12.4 | 35.5
GGGTAGCGAAAGCTGCCC (((.(((....))).))) | -33.5 | 69.2
GTGCGTGGAAACACGTGC (..((((....))))..) | -18.4 | 51.5
GACGGGCGAAAGCCGGTC (((.(((....))).))) | -25.9 | 65.5
GGCCCACGAAAGTGAGCC (((.(((....))).))) | -40.6 | 60.8
GTTATGGGAAACCGTAAC ((((.((....)).)))) | -33.2 | 44.2
GCGTGTTTACGC ((((....)))) | -30 | 55
GATCGACTGTTCGATC ((((((....)))))) | -40.5 | 50.6
CGAACGGAAACGTTTCG ((((((....))).))) | -26.2 | 46.1
GGTCACGAAAGTGTCACC ((((((....)))..))) | -13.3 | 37.9
CGACGGCGGAAACGCTCG (((..(((....)))))) | -15.4 | 38.3
GCCATTGGAAACAACGGC (((.(((....))).))) | -33.1 | 43
GCGTAGCGAAAGCCAAGC ((.(.((....)).).)) | -8.12 | 39.9
GTCGGGTCGAAAGACGAC (((..(((....)))))) | -19.8 | 47.4
GCGGCTGCCCGC ((((....)))) | -19.4 | 55
GGTACCGAAAGGTATACC ((((((....)))..))) | -15.3 | 41.4
GCAGGCGAAAGCCACTGC ((((((....)))..))) | -15.9 | 48
GGAAGTGGAAACACTTTC (.(((((....))))).) | -26.6 | 45.2
GATCACGCACGTGATC ((((((....)))))) | -40.5 | 68.9
GCGAACCGTCGC ((((....)))) | -18.7 | 47.7
GTCATTGGAAACAACGAC (((.(((....))).))) | -20.9 | 35.5
GGGGGTGGAAACGCCCTC (.(((.(....).))).) | -28 | 59.5
GGGGTGCCGAAAGGCCCC (((..(((....)))))) | -14.6 | 65

Sequence | folding enthalpy [1] [kcal/mol] | Tm [2] [°C]
GCAGCGGGAAACCGTTGC (((.(((....))).))) | -39.4 | 57.9
GGTGGGAAACCACC (((((....))))) | -24.4 | 62.4
GCTCGTCGAAAGACTAGC (((.(((....))).))) | -39 | 49
GTTCCTCGAAAGAGAAC (((.(((....)))))) | -24.1 | 36.3
GATCTGTGATCAGATC ((((((....)))))) | -34 | 49.2
GGGCGCGAAAGCGGACCC ((((((....)))..))) | -12.8 | 61.5
GCTAGGCGAAAGCCGCGC ((..(((....)))..)) | -16.9 | 62
GTCCTACCGAAAGGTGAC (((..(((....)))))) | -11.1 | 32.5
GAGTCGCGAAAGCGCTC (((.(((....)))))) | -15.4 | 54.6
GACGAGCGAAAGCTAGTC (((.(((....))).))) | -31 | 56.8
GAACGCGGAAACGCGTCC (.(((((....))))).) | -9.64 | 47.8
GCATGAGGAAACTTATGC ((((.((....)).)))) | -34.7 | 44.2
GAGTGGGAAACCACTC ((((((....)))))) | -33.6 | 60.7
GTGAATCGAAAGATGCAC (((.(((....))).))) | -31.4 | 50.3
GGCTCACGAAAGTGGCC (((.(((....)))))) | -26.3 | 56.6
GCTTGTGGAAACACGAGC (((.(((....))).))) | -37.8 | 54.5
GATTGTGGAAACGCAATC (((((.(....).))))) | -35.5 | 47.2
GATCAACCTTTGATC ((((((...)))))) | -32.4 | 42
GTTGGATCGAAAGATAAC (((..(((....)))))) | -6.79 | 27.3
GTCCTGGGAAACTGGGAC ((((..(....)..)))) | -26.5 | 44.8
GAGAGACGAAAGTCCCTC (((.(((....))).))) | -25.8 | 44.9
GCCGCCGGAAACAGCGGC (((((.(....).))))) | -37.4 | 66.4
GCTTCGCGAAAGCTTAGC (((..((....))..))) | -15.2 | 50.2
GCGTGCGAAAGCAACCGC ((((((....)))..))) | -18.6 | 53.7

Sequence | folding enthalpy [1] [kcal/mol] | Tm [2] [°C]
GCGCCGCGAAAGCGCTGC ((..(((....)))..)) | -15.6 | 61.1
GCTAAGCGAAAGCCTAGC ((((.((....)).)))) | -21.9 | 49.1
GATCACGAGGTGATC ((((((...)))))) | -33.7 | 57.8
GCACAACGAAAGTTTTGC (((.(((....))).))) | -37.7 | 46.9
ACTAGGAAACTAGT (((((....))))) | -13.9 | 37.9
GAACGGAAACGTTC (((((....))))) | -31.7 | 55.2
GATCCCGCCGGGATC ((((((...)))))) | -39.7 | 67.6
GTCAGGAAACTGAC (((((....))))) | -25.6 | 53.6
GATTTCGGAAACGAGATC (((.(((....))).))) | -30 | 41.6
GCAACTGAAAAGTTGC ((((((....)))))) | -36.6 | 62.5
GCCACCCGAAAGGGGGC (((.(((....)))))) | -22.8 | 68.5
GATTCGGGAAACCAAATC ((((.((....)).)))) | -22.3 | 30.1
GCCACCGGAAACGGCAGC ((..(((....)))..)) | -15.6 | 31
GAAATAGGAAACTATTTC (((((((....))))))) | -44.1 | 46.4
GCCGTCCCGAAAGGGGGC (((..(((....)))))) | -17 | 49.4
GCGGCCGAAAGGCACCGC ((((((....)))..))) | -16.8 | 56
GTCGCCGAAAGGCAAGAC ((((((....)))..))) | -15.4 | 49.8
GATCGTAGTGACGATC ((((((....)))))) | -33.7 | 56.6
GGACCGCGAAAGCGTCC (((.(((....)))))) | -17.1 | 59.6
GCGTCCTTACGC ((((....)))) | -23.6 | 53.6
GTAGAGGAAACTCTAC ((((((....)))))) | -25.3 | 49.1
GTGGAGACGAAAGTCCAC (((..(((....)))))) | -22.8 | 47.6
GACCTCGGAAACAAGGTC (((((.(....).))))) | -32.1 | 40.9
GCTCGCGAAAGCGCAAGC ((((((....)))..))) | -12.4 | 48.5

Sequence | folding enthalpy [1] [kcal/mol] | Tm [2] [°C]
GCGACTGGAAACGGTCGC (((((.(....).))))) | -46.3 | 64.7
GGTACCGGAAACAGTACC (((((.(....).))))) | -31.1 | 39.9
GATGGCGAAAGCCTAATC ((((((....)))..))) | -9.84 | 32
GCAGTCGAAAGACTTGC ((((((....))).))) | -22.6 | 50.4
CGCGGACTGCTCCGCG ((((((....)))))) | -39.8 | 62.4
GCAGGCGAAAGCCTTGC ((((((....))).))) | -17.6 | 59.2
GATCTTTCAGAAGATC ((((((....)))))) | -34.1 | 44.3
GCTAACCGAAAGGTGAGC (((.(((....))).))) | -32.1 | 59.7
GATCCAGAAGTGGATC ((((((....)))))) | -35.5 | 52.1
GTGGTCGGAAACGGCTAC ((.(.((....)).).)) | -25.8 | 44.5
GCAGCCGAAAGGCTATGC ((((((....)))..))) | -14 | 47.4
GAAACGGAAACGTTTC ((((((....)))))) | -39.8 | 55.3
GCTTTTGAAAAAAAGC ((((((....)))))) | -30.5 | 50.4
GATCCGGGGTCGGATC ((((((....)))))) | -47.9 | 56.7
GGTAGAACGAAAGTTACC (((..(((....)))))) | -17 | 35
GATCCGCAGACGGATC ((((((....)))))) | -36.3 | 60.8
GTATTGGGAAACCAACAC ((.((((....)))).)) | -15 | 31.4
GATCAGACTGCTGATC ((((((....)))))) | -28.1 | 48.3
GTGCAGGGAAACCTGTAC ((.((((....)))).)) | -36.1 | 49.6
GTGTAGCGAAAGCTTCAC (((.(((....))).))) | -32 | 51.8
GCTCAGCGAAAGCTCCGC ((..(((....)))..)) | -8.07 | 22.4
